Laboratory results published in article PMC3902791 (Molecular imaging and biology : MIB : the official …, 2012).
Where “and” joins values, the source holds several entries; their conditions need not be identical. Equal entries are not always repeated. Where two headings read alike, the source gives them in different places.

Design: species or system human
Conditions: Mean±SD
Summary of the method: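 Organ time–activity curves came from whole-body scan VOI data. These were fitted mono-exponentially in five animals; in the sixth, with two scans, a linear fit to the log values was used. Time-integrated activity coefficients were scaled by the ratio of body-mass-normalised human to CT-derived macaque organ masses. Intestinal values were split in thirds across small intestine, ULI and LLI. Organ doses (mSv/MBq) were computed per animal with the OLINDA/EXM 1.1 adult male model.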

O=C(O)C[18F] [^18F-FACE, ^18F-fluoroacetate]
Dose to adult human model, Total body (All): 0.011±0.002 mSv/MBq
ED effective dose, adult human model (All): 0.0211 mSv/MBq and 0.021±0.004 mSv/MBq
EDE effective dose equivalent, adult human model (All): 0.023±0.004 mSv/MBq
Organ dose to adult human model, Adrenals (All): 0.013±0.002 mSv/MBq
Organ dose to adult human model, Brain (All): 0.00762 mSv/MBq and 0.008±0.002 mSv/MBq
Organ dose to adult human model, Breasts (All): 0.00774 mSv/MBq and 0.008±0.001 mSv/MBq
Organ dose to adult human model, Gallbladder wall (All): 0.0288 mSv/MBq and 0.029±0.010 mSv/MBq
Organ dose to adult human model, Heart wall (All): 0.025±0.010 mSv/MBq
Organ dose to adult human model, Kidneys (All): 0.0342 mSv/MBq and 0.034±0.008 mSv/MBq
Organ dose to adult human model, LLI wall (lower large intestine) (All): 0.075±0.027 mSv/MBq
Organ dose to adult human model, Liver (All): 0.0307 mSv/MBq and 0.031±0.021 mSv/MBq
Organ dose to adult human model, Lungs (All): 0.010±0.002 mSv/MBq
Organ dose to adult human model, Muscle (All): 0.010±0.002 mSv/MBq
Organ dose to adult human model, Osteogenic cells (All): 0.014±0.003 mSv/MBq
Organ dose to adult human model, Ovaries (All): 0.016±0.002 mSv/MBq
Organ dose to adult human model, Pancreas (All): 0.013±0.002 mSv/MBq
Organ dose to adult human model, Red marrow (All): 0.0102 mSv/MBq and 0.010±0.002 mSv/MBq
Organ dose to adult human model, Skin (All): 0.007±0.001 mSv/MBq
Organ dose to adult human model, Small intestine (All): 0.037±0.011 mSv/MBq
Organ dose to adult human model, Spleen (All): 0.011±0.002 mSv/MBq
Organ dose to adult human model, Stomach wall (All): 0.012±0.002 mSv/MBq
Organ dose to adult human model, Testes (All): 0.009±0.001 mSv/MBq
Organ dose to adult human model, Thymus (All): 0.010±0.002 mSv/MBq
Organ dose to adult human model, Thyroid (All): 0.00888 mSv/MBq and 0.009±0.002 mSv/MBq
Organ dose to adult human model, ULI wall (upper large intestine) (All): 0.056±0.019 mSv/MBq
Organ dose to adult human model, Urinary bladder wall (All): 0.021±0.010 mSv/MBq
Organ dose to adult human model, Uterus (All): 0.014±0.003 mSv/MBq
Dose to adult human model, Total body (Female): 0.010±0.002 mSv/MBq
ED effective dose, adult human model (Female): 0.018±0.001 mSv/MBq
EDE effective dose equivalent, adult human model (Female): 0.020±0.001 mSv/MBq
Organ dose to adult human model, Adrenals (Female): 0.012±0.002 mSv/MBq
Organ dose to adult human model, Brain (Female): 0.007±0.002 mSv/MBq
Organ dose to adult human model, Breasts (Female): 0.007±0.002 mSv/MBq
Organ dose to adult human model, Gallbladder wall (Female): 0.031±0.013 mSv/MBq
Organ dose to adult human model, Heart wall (Female): 0.019±0.006 mSv/MBq
Organ dose to adult human model, Kidneys (Female): 0.031±0.010 mSv/MBq
Organ dose to adult human model, LLI wall (lower large intestine) (Female): 0.058±0.005 mSv/MBq
Organ dose to adult human model, Liver (Female): 0.021 ±0.009 mSv/MBq
Organ dose to adult human model, Lungs (Female): 0.009±0.002 mSv/MBq
Organ dose to adult human model, Muscle (Female): 0.009±0.002 mSv/MBq
Organ dose to adult human model, Osteogenic cells (Female): 0.014±0.004 mSv/MBq
Organ dose to adult human model, Ovaries (Female): 0.016±0.002 mSv/MBq
Organ dose to adult human model, Pancreas (Female): 0.012±0.002 mSv/MBq
Organ dose to adult human model, Red marrow (Female): 0.009±0.002 mSv/MBq
Organ dose to adult human model, Skin (Female): 0.007±0.002 mSv/MBq
Organ dose to adult human model, Small intestine (Female): 0.030±0.002 mSv/MBq
Organ dose to adult human model, Spleen (Female): 0.010±0.003 mSv/MBq
Organ dose to adult human model, Stomach wall (Female): 0.011±0.002 mSv/MBq
Organ dose to adult human model, Thymus (Female): 0.009±0.002 mSv/MBq
Organ dose to adult human model, Thyroid (Female): 0.009±0.003 mSv/MBq
Organ dose to adult human model, ULI wall (upper large intestine) (Female): 0.044±0.003 mSv/MBq
Organ dose to adult human model, Urinary bladder wall (Female): 0.017±0.004 mSv/MBq
Organ dose to adult human model, Uterus (Female): 0.014±0.003 mSv/MBq
Dose to adult human model, Total body (Male): 0.012±0.001 mSv/MBq
ED effective dose, adult human model (Male): 0.025±0.003 mSv/MBq
EDE effective dose equivalent, adult human model (Male): 0.027±0.003 mSv/MBq
Organ dose to adult human model, Adrenals (Male): 0.014±0.002 mSv/MBq
Organ dose to adult human model, Brain (Male): 0.008±0.001 mSv/MBq
